Paper PMC2905675 (Cell, 2010)
“Also recorded” adds a separate entry of the source. Like-named read-outs stand apart in the source and are kept apart here. No end group written: not given here.

Experiments:
rat TRPV1 [1] = target: T1, rat TRPV1 (Rattus norvegicus, UniProt O35433); experiment: Whole-cell patch-clamp recording from TRPV1-expressing HEK293 cells; assay type: cell-based
[2] = tested on: capsaicin-sensitive trigeminal neurons; experiment: Whole cell patch clamp recordings from capsaicin-sensitive trigeminal neurons; assay type: cell-based, mouse; details: capsaicin 1 μM
TRPV1 = assay type: cell-based, rat; details: outside-out patches containing a single functional TRPV1 channel; capsaicin 1 μM
rat TRPV1 (A657P) = experiment: Whole cell patch clamp, HEK293 cells expressing rat TRPV1; assay type: cell-based; details: +80 mV
[3] = tested on: X. laevis frog TRPV1 (xTRPV1); experiment: Two-electrode voltage clamp, Xenopus oocytes expressing wild type frog TRPV1; assay type: cell-based; details: +80 mV
In short: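 Frog TRPV1 coding sequence cloned from trigeminal and dorsal root ganglion RNA. cRNA made by T7 transcription; stage V–VI oocytes injected with 3–50 ng per oocyte and recorded 3-7 days later in normal frog Ringer's buffered with HEPES (pH 7.4) or MES (pH 5.5). Toxins expressed recombinantly in E. coli, His tag removed by TEV protease, concentration set from predicted 280 nm extinction coefficient.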

rat TRPV1 [4] = target: T1, rat TRPV1; experiment: Calcium imaging dose-response in TRPV1-expressing HEK293 cells; assay type: cell-based; details: ruthenium red 10 μM co-applied
FLAG-TRPV1 (rat) (rat) [5] = target: FLAG-TRPV1 (rat) (rat) (UniProt O35433)
Chain of FLAG-TRPV1 (rat) (rat) (O35433 whole entry): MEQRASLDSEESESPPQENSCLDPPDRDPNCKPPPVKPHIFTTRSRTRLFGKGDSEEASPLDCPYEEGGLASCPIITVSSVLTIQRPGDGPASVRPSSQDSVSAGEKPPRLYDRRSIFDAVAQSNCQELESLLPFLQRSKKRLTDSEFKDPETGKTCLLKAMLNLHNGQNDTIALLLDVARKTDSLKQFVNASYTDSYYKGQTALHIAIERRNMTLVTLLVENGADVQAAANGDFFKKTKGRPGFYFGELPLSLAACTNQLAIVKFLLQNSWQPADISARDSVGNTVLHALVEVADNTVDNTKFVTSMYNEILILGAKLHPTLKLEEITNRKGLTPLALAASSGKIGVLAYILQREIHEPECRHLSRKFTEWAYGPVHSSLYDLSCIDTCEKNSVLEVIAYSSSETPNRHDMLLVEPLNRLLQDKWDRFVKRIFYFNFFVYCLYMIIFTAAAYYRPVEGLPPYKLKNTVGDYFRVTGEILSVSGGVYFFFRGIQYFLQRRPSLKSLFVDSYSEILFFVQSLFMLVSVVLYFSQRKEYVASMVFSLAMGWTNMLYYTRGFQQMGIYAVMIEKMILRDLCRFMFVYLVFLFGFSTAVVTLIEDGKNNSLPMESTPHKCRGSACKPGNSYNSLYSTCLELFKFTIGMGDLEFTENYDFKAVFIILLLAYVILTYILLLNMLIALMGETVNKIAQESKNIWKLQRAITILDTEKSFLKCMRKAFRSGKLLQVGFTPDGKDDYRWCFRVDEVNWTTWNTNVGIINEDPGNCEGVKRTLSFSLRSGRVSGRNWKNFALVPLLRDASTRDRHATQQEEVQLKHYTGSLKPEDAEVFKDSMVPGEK

rat Kv2.1 F274R = assay type: cell-based; details: VaTx1 20 μM; n = 3-5 cells per trace
rat Kv2.1 E277K = assay type: cell-based; details: VaTx1 20 μM; n = 3-5 cells per trace
rat Kv2.1 I273Y = assay type: cell-based; details: VaTx1 20 μM; n = 3-5 cells per trace
FLAG-TRPV1 (rat) (rat) [6] = target: FLAG-TRPV1 (rat) (rat) (UniProt O35433); remark: listed apart in the source

T1 sequence (O35433 whole entry): as above
Chain of recombinant DkTx (P0CH43 whole entry): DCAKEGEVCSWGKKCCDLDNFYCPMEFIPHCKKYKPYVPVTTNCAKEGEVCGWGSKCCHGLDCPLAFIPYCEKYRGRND
Chain of native DkTx (double-knot toxin) (P0CH43 whole entry): as above

COc1cc(CNC(=O)CCCC/C=C/C(C)C)ccc1O [capsaicin]
τoff, time constant of current decay on washout (rat TRPV1 [1]): 0.17 min | time for evoked currents to return to baseline after washout [2]: ≤ 10 s | unitary conductance of single channel events (TRPV1): 118 pS | sensitivity of rat TRPV1 (A657P) (rat TRPV1 (A657P); DkTx 2 μM, VaTx3 2 μM, capsaicin 1 μM): retained sensitivity | sensitivity of frog TRPV1 (xTRPV1) [3]: responds

N.N.N.N.N.N.N.N.N.N.N.N.N.N.[Cl-].[Cl-].[Cl-].[Cl-].[Cl-].[Cl-].[O-2].[O-2].[Ru+3].[Ru+3].[Ru+4] [ruthenium red]
effect on DkTx-evoked calcium increases (rat TRPV1 [4]): inhibits toxin-evoked responses

K1 (Knot 1, N-terminal ICK peptide of DkTx-HYR)
EC50 of TRPV1 activation, calcium imaging of TRPV1-expressing HEK293 cells (FLAG-TRPV1 (rat) (rat) [5]): 8900 nM

K2 (Knot 2, C-terminal ICK peptide of DkTx-HYR)
EC50 of TRPV1 activation, calcium imaging of TRPV1-expressing HEK293 cells (FLAG-TRPV1 (rat) (rat) [5]): 970 nM

VaTx1: vanillotoxin, ICK peptide from the Trinidad Chevron tarantula (Psalmopoeus cambridgei) that activates TRPV1 and inhibits Kv2.1 (SECRWFMGGCDSTLDCCKHLSCKMGLYYCAWDGTF; ends and bridges not checked; cysteine pairing not given here)
activation of wild type rat TRPV1 currents (rat TRPV1 [1]; VaTx1 100 μM, whole cell patch clamp, +80 mV): activation | VaTx1 activation of TRPV1 (A657P) (rat TRPV1 (A657P); VaTx1 100 μM): abolished | effect of F274R mutation on VaTx1-mediated inhibition of Kv2.1 (rat Kv2.1 F274R): eliminated VaTx1-mediated inhibition | effect of E277K mutation on VaTx1-mediated inhibition of Kv2.1 (rat Kv2.1 E277K): eliminated VaTx1-mediated inhibition | effect of I273Y mutation on VaTx1-mediated inhibition of Kv2.1 (rat Kv2.1 I273Y): modest effect; also recorded: no substantial effect

native DkTx (double-knot toxin) (from UniProt P0CH43 1-79) (peptide)
EC50 of TRPV1 activation, calcium imaging of TRPV1-expressing HEK293 cells (FLAG-TRPV1 (rat) (rat) [6]): 230 nM

recombinant DkTx (from UniProt P0CH43 1-79) (peptide)
EC50 of TRPV1 activation, calcium imaging of TRPV1-expressing HEK293 cells (FLAG-TRPV1 (rat) (rat) [6]): 140 nM
